These results are taken from article PMC10206482 (RSC Advances, 2023).

In brackets after ≈: the same amount, converted by molar mass.

One data set deals with human hepatoma (Huh-7). Briefly: MTT antiproliferative assay, Huh-7. The data set is classed as cell-based. The settings on record: Huh-7, read-out: Human hepatoma (Huh-7) IC50. The essentials: (§1)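 Colorimetric MTT viability readout, run in parallel on human Huh-7 hepatoma, A549 lung adenocarcinoma and MCF-7 breast cancer cells, and on MDCK canine kidney cells as the non-cancerous model. Test compound at four concentrations (0.1, 1, 10, 100 μM), with Taxol as the positive reference. % viability was plotted against concentration, and IC50 was derived as 50% growth inhibition relative to untreated control.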

The subject of data set [1] is lung cell cancer adenocarcinoma (A549). Briefly: MTT antiproliferative assay, A549. The data set is classed as cell-based. The settings on record: Homo sapiens, A549, read-out: Lung cell cancer adenocarcinoma (A549) IC50. The method, boiled down: as §1
For data set [2], the system named is Michigan Cancer Foundation-7 breast cancer (MCF-7). Nature of the data set: MTT antiproliferative assay, MCF-7. Format: cell-based. The settings on record: Homo sapiens, MCF7, read-out: Michigan cancer foundation-7 breast cancer (MCF-7) IC50. The method, boiled down:
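Human MCF-7 breast cancer cells were exposed to the test compound at 0.1, 1, 10 and 100 μM, with Taxol as positive reference. Viability was read by MTT and plotted as % cell viability against concentration (μM). IC50 is the concentration giving 50% growth inhibition relative to untreated control cells, taken from the dose–response curve.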

A further data set has as its system tubulin. Nature of the data set: Tubulin polymerization assay. The settings on record: for Inhibition (%) of tubulin polymerisation: in vitro tubulin inhibition assay; for IC50: read-out: IC50 tubulin polymerisation; for IC50 / IC50 tubulin polymerisation: as printed in Table 2 and results text. Format: biochemical. The method, boiled down: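 Turbidimetric tubulin polymerization, using tubulin at 4 mg ml⁻¹. Test compound came from a 2 mM DMSO stock, diluted with water to final 0.1, 1, 10 and 100 μM. Polymerization was started by moving the reaction from 4 °C to a pre-warmed 37 °C plate. Absorbance at 340 nm was followed kinetically at 37 °C (0.5 cm pathlength). CA-4 served as reference.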

The subject of the next data set is mammary tumors. Nature of the data set: In vivo DMBA-induced breast cancer model: tumor size and histopathology. More on the design: species or system Wistar rats. The settings on record: after treatment, 2 mg per kg per week.
Data set [3] is described as follows: Body weight of tumor-bearing rats during treatment. The data set is classed as in vivo, Wistar rats. The settings on record: 2 mg per kg per week, day 0 to day 42.
For the next data set, the system named is (A549) cells. Nature of the data set: Morphological assessment of A549 cells. The data set is classed as cell-based, human. The settings on record: 100 μM, 48 h, compared to untreated control. The method, boiled down:
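Living cells were examined by inverted light microscopy for morphology changes, after exposure to test compound. Comparators were an untreated control and a Taxol-treated positive control.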

Take `CCOc1cc(/C=C2\CN(C(C)=O)CC3=C2NC(=S)NC3c2ccc(O)c(OCC)c2)ccc1O` (stereo not shown) [4b, (E)-6-Acetyl-8-(3-ethoxy-4-hydroxybenzylidene)-4-(3-ethoxy-4-hydroxyphenyl)-1,3,4,5,7,8-hexahydro-2H-pyrido[4,3-d]pyrimidin-2-thione]: the results for the concentration for half-maximal inhibition (IC50) (with human hepatoma (Huh-7); in data set [1]; in data set [2]) were 7.27 µM, 42.3 µM and 16 µM, respectively.

Turning to `COc1cc(/C=C2\CN(C(C)=O)CC3=C2OC(N)=C(C#N)C3c2ccc(O)c(OC)c2)ccc1O` (stereo not shown) [3a, (E)-6-Acetyl-2-amino-3-cyano-8-(4-hydroxy-3-methoxybenzylidene)-4-(4-hydroxy-3-methoxyphenyl)-5,6,7,8-tetrahydro-4H-pyrano[3,2-c]pyridine], the “Inhibition (%) of tubulin polymerisation” value in the data set with tubulin is recorded as 79%. The concentration for half-maximal inhibition (IC50) is 15.6 µM in the data set with tubulin, 3.88 µM in the data set with human hepatoma (Huh-7), 31.6 µM in data set [1] and 8.87 µM in data set [2].

Take `CCOc1cc(/C=C2\CN(C(C)=O)CC3C2=NN(c2ccccc2)C3c2ccc(O)c(OCC)c2)ccc1O` (stereo not shown) [5b, (E)-5-Acetyl-7-(3-ethoxy-4-hydroxybenzylidene)-3-(3-ethoxy-4-hydroxyphenyl)-2-phenyl-2,3,3a,4,6,7-hexahydro-5H-pyrazolo[4,3-c]pyridine]: the “Inhibition (%) of tubulin polymerisation” value in the data set on tubulin is on record as 70%. Also, the half-maximal inhibitory concentration (IC50) in the data set with tubulin was found to be 12.6 µM; in the data set with human hepatoma (Huh-7) it was 2.23 µM; in data set [1], 15.2 µM; in data set [2], 9.04 µM.

With `COc1cc(/C=C2\CN(C(C)=O)CC3=C2NC(=S)NC3c2ccc(O)c(OC)c2)ccc1O` (stereo not shown) [4a, (E)-6-Acetyl-8-(4-hydroxy-3-methoxybenzylidene)-4-(4-hydroxy-3-methoxyphenyl)-1,3,4,5,7,8-hexahydro-2H-pyrido[4,3-d]pyrimidin-2-thione], the half-maximal inhibitory concentration (IC50) was 2.48 µM in the data set on human hepatoma (Huh-7), 46.9 µM in data set [1] and 8.01 µM in data set [2].

As to `CC(=O)O[C@H]1C(=O)[C@@]2(C)[C@H]([C@H](OC(=O)c3ccccc3)[C@]3(O)C[C@H](OC(=O)[C@H](O)[C@@H](NC(=O)c4ccccc4)c4ccccc4)C(C)=C1C3(C)C)[C@]1(OC(C)=O)CO[C@@H]1C[C@@H]2O` [Taxol, reference compound], the “Histopathology of mammary gland (H&E): inflammatory cells infiltrates” value in the data set with mammary tumors is reported as “intensity of inflammatory cells infiltrates decreased”. In addition, the IC50 stood at 6.68 µM in the data set with human hepatoma (Huh-7), 38.1 µM in data set [1] and 12.3 µM in data set [2]. Besides, the “Effect on rats' body weights” value in data set [3] is recorded as “did not have a significant effect”. Besides, in the data set with (A549) cells, the “Morphological assessment of cells” value is recorded as “apparent cell toxicity”.

As for `CCOc1cc(/C=C2\CN(C(C)=O)CC3=C2OC(N)=C(C#N)C3c2ccc(O)c(OCC)c2)ccc1O` (stereo not shown) [3b, (E)-6-Acetyl-2-amino-3-cyano-4-(3-ethoxy-4-hydroxy-phenyl)-8-(3-ethoxy-4-hydroxy-benzylidene)-5,6,7,8-tetrahydro-4H-pyrano[3,2-c]pyridine], in the data set on mammary tumors, the “Histopathology of mammary gland (H&E): inflammatory cells infiltrates” value is “intensity of inflammatory cells infiltrates decreased”. The IC50 tubulin polymerisation in the data set on tubulin came out at 4.03 µg/mL (≈ 8 µM). The “Inhibition (%) of tubulin polymerisation” value in the data set with tubulin turned out to be 81%. The IC50 is 4.03 µM in the data set on tubulin, 6.54 µM with human hepatoma (Huh-7), 15.5 µM in data set [1] and 6.13 µM in data set [2]. Besides, in data set [3], the “Effect on rats' body weights” value is “did not have a significant effect”. In addition, the “Morphological assessment of cells” value with (A549) cells is given as “apparent cell toxicity”.

For the compound `COc1ccc(/C=C\c2cc(OC)c(OC)c(OC)c2)cc1O` [CA-4, Combretastatin A-4, reference compound], in the data set with tubulin, the IC50 tubulin polymerisation turned out to be […], the “Inhibition (%) of tubulin polymerisation” value was […] and the IC50 was determined as […].

As to `COc1cc(/C=C2\CN(C(C)=O)CC3C2=NN(c2ccccc2)C3c2ccc(O)c(OC)c2)ccc1O` (stereo not shown) [5a, (E)-5-Acetyl-7-(4-hydroxy-3-methoxybenzylidene)-3-(4-hydroxy-3-methoxyphenyl)-2-phenyl-2,3,3a,4,6,7-hexahydro-5H-pyrazolo[4,3-c]pyridine], the “Inhibition (%) of tubulin polymerisation” value in the data set on tubulin came out at 76%. Further, the IC50 in the data set on tubulin is 6.06 µM; in the data set with human hepatoma (Huh-7) it was 5.47 µM; in data set [1] it was 20.3 µM; in data set [2], 5.27 µM.

With `CC(=O)N1CC2=C(OC(N)=C(C#N)C2/C=C/c2ccccc2)/C(=C/C=C/c2ccccc2)C1` (stereo not shown) [3d, (E)-6-Acetyl-2-amino-3-cyano-8-((E)-3-phenylallylidene)-4-((E)-styryl)-5,6,7,8-tetrahydro-4H-pyrano[3,2-c]pyridine], the concentration for half-maximal inhibition (IC50) in the data set with human hepatoma (Huh-7) was 20.7 µM.

As to `CC(=O)N1CC2=C(OC(N)=C(C#N)C2c2ccc(Cl)cc2)/C(=C/c2ccc(Cl)cc2)C1` (stereo not shown) [3c, (E)-6-Acetyl-2-amino-3-cyano-8-(4-chlorobenzylidene)-4-(4-chlorophenyl)-5,6,7,8-tetrahydro-4H-pyrano[3,2-c]pyridine], the half-inhibitory concentration (IC50) in the data set with human hepatoma (Huh-7) is 17.7 µM; in data set [1], 61.2 µM; in data set [2], 6.38 µM.
